# Test results reported in PubChem BioAssay AID775 (SRMLSC, 2007).
# In all, about 130,000 compounds went through this assay and about 900 (0.69%) were called active.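 The calls were made as follows: active = inhibition above a set limit, placed 3 SD over the median of all compounds (cut at about 26% in these data); inactive = the rest.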 Only a selection was taken, and actives are over-represented in it overall.
# Assay: compounds extending yeast replicative lifespan, primary screen, S. cerevisiae, OD615 (AID 775);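 also: 0% = nicotinamide-treated wells and 100% = cells grown without nicotinamide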
# Conditions: S. cerevisiae growth with nicotinamide, at 10 µM, stronger effect = higher value, deaD strain in restrictive glucose medium
# Procedure, shortened: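 System: Modified budding yeast, DeaD strain | Buffer or medium: Restrictive glucose medium | Also added: 1.5 mM nicotinamide | Doses: 10 µM single point, 0.25% DMSO | Schedule: 48 h compound exposure at 30 °C, humidified | Detection: Absorbance at 615 nm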
row,SMILES,inhibition of the nicotinamide effect
1,CC(=C1C(=O)c2ccccc2C1=O)N1CCN(CCN=Cc2c(O)n(C)c(=O)n(C)c2=O)CC1,26.9% (active)
2,CCCCCn1c(=O)c(C(=O)Nc2c(C)n(C)n(-c3ccccc3)c2=O)c(O)c2ccccc21,0.87% (inactive)
3,CNC(=S)N/N=C1\C2CN3CCN(C2)CC1(c1ccccc1)C3,6.05% (inactive)
4,O=C(CCNS(=O)(=O)c1ccccc1)Nc1ccc(Cl)cc1C(=O)c1ccccc1,0.6% (inactive)
5,COc1cc(C(c2c(O)c3ccccc3oc2=O)c2c(C)n(C)n(-c3ccccc3)c2=O)ccc1O (stereo not given),0.56% (inactive)
6,CC(C(=O)Nc1ccc(Cl)cc1Cl)N1CC=C(c2ccccc2)CC1 (stereo not given),-1.28% (inactive)
7,CN1CCN(C(=S)SCC(=O)Nc2ccc(Cl)cc2C(=O)c2ccccc2)CC1,2.18% (inactive)
8,C=CCn1c(O)c(/C=N/N2CCOCC2)c(=O)[nH]c1=S,-2.87% (inactive)
9,Cc1ccc(-n2c(-c3ccc([N+](=O)[O-])cc3)nc3ccccc3c2=O)cc1,2.14% (inactive)
10,CN(C)C(=O)Oc1cc(=O)n2c3c(cccc13)CCC2,-0.91% (inactive)
11,Cc1ccc(-n2c(C)cc(/C=C3\C(=O)NC(=O)N(C)C3=O)c2C)cc1C,4.25% (inactive)
12,O=C(N/N=C/c1c(O)n(Cc2ccccc2)c(=O)[nH]c1=O)c1ccccc1,-4.35% (inactive)
13,Cc1ccnc(-n2c(C)cc(/C=C3\C(=O)NC(=S)N(C)C3=O)c2C)c1,43.7% (active)
14,Cn1c(O)c(C=NCCCC(=O)O)c(=O)n(C)c1=O,-5.17% (inactive)
15,CC(=NC1CCN(Cc2ccccc2)CC1)c1c(O)n(C)c(=O)n(C)c1=O,-9.29% (inactive)
16,COc1ccc(C(=O)CC2C(=O)N(C)C(=O)N(C)C2=O)cc1,31% (active)
17,COc1ccc(C(=O)C2CN(C)CC2C(=O)c2ccc(OC)cc2)cc1 (stereo not given),-7.58% (inactive)
18,CN(C)CC1CCCCC1OC(=O)c1ccc(Cl)c(Cl)c1 (stereo not given),2.28% (inactive)
19,CCCCCn1c(=O)c(C(=O)NCc2ccccn2)c(O)c2ccccc21,36.3% (active)
20,O=C1NC(=O)N(c2ccc(F)cc2)C(=O)/C1=C/c1ccc2c(c1)CCCN2Cc1ccccc1,-3.32% (inactive)
